Measurements as given in ChEMBL document CHEMBL4411315, “Discovery of Novel Dual Histone Deacetylase and Mammalian Target of Rapamycin Target Inhibitors as a Promising Strategy for Cancer Therapy” (J Med Chem, 2019).
Activity calls are given as the source filed them. The rule behind the calls is not given here.

Columns and labels:
MV4-11 [1] = assay: Induction of apoptosis in human MV4-11 cells assessed as late apoptotic cells at 20 nM after 48 hrs by Annexin V-FITC/propidium iodide staining-based flow cytometric analysis (reference value: 5.03%); type: functional
Histone deacetylase 1 = Histone deacetylase 1 (Homo sapiens, UniProt Q13547); assay: Inhibition of recombinant full length HDAC1 (unknown origin) using Ac-peptide-AMC as substrate preincubated for 15 mins followed by substrate addition and measured after 1 hr by fluorescence assay
Histone deacetylase 8 = Histone deacetylase 8 (Homo sapiens, UniProt Q9BY41); assay: Inhibition of recombinant full length C-terminal His-tagged human HDAC8 expressed in baculovirus expression system using Ac-peptide-AMC as substrate preincubated for 15 mins followed by substrate addition and measured after 1 hr by fluorescence assay
Histone deacetylase 4 = Histone deacetylase 4 (Homo sapiens, UniProt P56524); assay: Inhibition of recombinant full length human HDAC4 expressed in baculovirus infected sf9 cells using Ac-peptide-AMC as substrate preincubated for 15 mins followed by substrate addition and measured after 1 hr by fluorescence assay
MV4-11 [2] = assay: Cell cycle arrest in human MV4-11 cells assessed as accumulation at G0/G1 phase at 1.25 nM after 24 hrs by propidium iodide/RNase staining-based FACS analysis (reference value: 44.79%); type: functional
MV4-11 [3] = assay: Cell cycle arrest in human MV4-11 cells assessed as accumulation at G0/G1 phase at 2.5 nM after 24 hrs by propidium iodide/RNase staining-based FACS analysis (reference value: 44.79%); type: functional
MM1.S [4] = assay: Cell cycle arrest in human MM1S cells assessed as accumulation at S phase at 1.25 nM after 24 hrs by propidium iodide/RNase staining-based FACS analysis (reference value: 24.49%); type: functional
MM1.S [5] = assay: Cell cycle arrest in human MM1S cells assessed as accumulation at G2/M phase at 2.5 nM after 24 hrs by propidium iodide/RNase staining-based FACS analysis (reference value: 26.29%); type: functional
MM1.S [6] = assay: Cell cycle arrest in human MM1S cells assessed as accumulation at G2/M phase at 5 nM after 24 hrs by propidium iodide/RNase staining-based FACS analysis (reference value: 26.29%); type: functional
MM1.S [7] = assay: Cell cycle arrest in human MM1S cells assessed as accumulation at S phase at 5 nM after 24 hrs by propidium iodide/RNase staining-based FACS analysis (reference value: 24.49%); type: functional
MM1.S [8] = assay: Cell cycle arrest in human MM1S cells assessed as accumulation at G0/G1 phase at 10 nM after 24 hrs by propidium iodide/RNase staining-based FACS analysis (reference value: 49.22%); type: functional
MV4-11 [9] = assay: Induction of apoptosis in human MV4-11 cells assessed as late apoptotic cells at 10 nM after 48 hrs by Annexin V-FITC/propidium iodide staining-based flow cytometric analysis (reference value: 5.03%); type: functional
MV4-11 [10] = assay: Induction of apoptosis in human MV4-11 cells assessed as necrotic cells at 10 nM after 48 hrs by Annexin V-FITC/propidium iodide staining-based flow cytometric analysis (reference value: 0.17%); type: functional
MV4-11 [11] = assay: Induction of apoptosis in human MV4-11 cells assessed as early apoptotic cells at 20 nM after 48 hrs by Annexin V-FITC/propidium iodide staining-based flow cytometric analysis (reference value: 10.7%); type: functional
MV4-11 [12] = assay: Induction of apoptosis in human MV4-11 cells assessed as early apoptotic cells at 40 nM after 48 hrs by Annexin V-FITC/propidium iodide staining-based flow cytometric analysis (reference value: 10.7%); type: functional
MV4-11 [13] = assay: Induction of apoptosis in human MV4-11 cells assessed as necrotic cells at 40 nM after 48 hrs by Annexin V-FITC/propidium iodide staining-based flow cytometric analysis (reference value: 0.17%); type: functional
MV4-11 [14] = assay: Induction of apoptosis in human MV4-11 cells assessed as late apoptotic cells at 80 nM after 48 hrs by Annexin V-FITC/propidium iodide staining-based flow cytometric analysis (reference value: 5.03%); type: functional
MV4-11 [15] = assay: Induction of apoptosis in human MV4-11 cells assessed as viable cells at 320 nM after 48 hrs by Annexin V-FITC/propidium iodide staining-based flow cytometric analysis (reference value: 84.1%); type: functional; details: MV4-11, 48 h, read-out: Activity
MM1.S [16] = assay: Induction of apoptosis in human MM1S cells assessed as late apoptotic cells at 10 nM after 48 hrs by Annexin V-FITC/propidium iodide staining-based flow cytometric analysis (reference value: 0.42%); type: functional
MM1.S [17] = assay: Induction of apoptosis in human MM1S cells assessed as early apoptotic cells at 20 nM after 48 hrs by Annexin V-FITC/propidium iodide staining-based flow cytometric analysis (reference value: 0.38%); type: functional
MM1.S [18] = assay: Induction of apoptosis in human MM1S cells assessed as early apoptotic cells at 80 nM after 48 hrs by Annexin V-FITC/propidium iodide staining-based flow cytometric analysis (reference value: 0.38%); type: functional
MM1.S [19] = assay: Induction of apoptosis in human MM1S cells assessed as late apoptotic cells at 160 nM after 48 hrs by Annexin V-FITC/propidium iodide staining-based flow cytometric analysis (reference value: 0.42%); type: functional
MM1.S [20] = assay: Induction of apoptosis in human MM1S cells assessed as necrotic cells at 320 nM after 48 hrs by Annexin V-FITC/propidium iodide staining-based flow cytometric analysis (reference value: 0.32%); type: functional
[21] = molecular target: Serine/threonine-protein kinase mTOR (Homo sapiens, UniProt P42345); assay: Inhibition of mTOR in human MV4-11 cells assessed as decrease in 4EBP1 phosphorylation at ser 65 residues at 0.01 to 10 uM after 24 hrs by Western blot analysis; type: cell-based
How it was run: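 Treatment of MV4-11 cells lasted 24 h at 0.01, 0.1, 1 and 10 μM. Lysis in RIPA buffer and BCA quantitation, then 30 μg protein by SDS-PAGE, PVDF transfer, 5% milk block, primary antibody overnight at 4 °C, HRP secondary 1 h and ECL detection. p-p70S6K (T389), p-4EBP1 (S65), p-Akt (S473) and p-ERK were probed.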

MM1.S [22] = assay: Antitumor activity against human MM1S cells xenografted in NOD/SCID mouse assessed as tumor growth inhibition at 20 mg/kg, iv administered every 2 days for 5 days and measured every 2 days post last dose by caliper method relative to control; type: functional; details: read-out: TGI
How it was run: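 MM1S xenografts were made with 10^7 cells in 100 μL serum-free RPMI 1640, injected s.c. into the right flank of female NOD/SCID mice aged 5-6 weeks. Mice were randomized at 100-200 mm3, 6 per group. Dosing was i.v. every 2 days in saline with 2.5% DMSO and 10% cyclodextrin at pH 9. Tumours were measured by caliper every 2 days (volume = length × width² × 0.5) and weighed at the end.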

[23] = Toxicity against NOD/SCID mouse xenografted with human MV4-11 cells assessed as mouse survival at 10 mg/kg, iv administered every 2 days for 6 days; type: organism-based; details: in vivo
How it was run: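 MV4-11 cells (10^7 in 100 μL serum-free IMDM) were injected s.c. into the right flank of female NOD/SCID mice aged 5-6 weeks. Groups of 6 were randomised at 100-200 mm3. Dosing was i.v. every 2 days in physiological saline containing 2.5% DMSO and 10% cyclodextrin, pH 9. Tumours were measured by caliper every 2 days. Survivors were counted.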

Sequence of Histone deacetylase 1 (Q13547 whole entry): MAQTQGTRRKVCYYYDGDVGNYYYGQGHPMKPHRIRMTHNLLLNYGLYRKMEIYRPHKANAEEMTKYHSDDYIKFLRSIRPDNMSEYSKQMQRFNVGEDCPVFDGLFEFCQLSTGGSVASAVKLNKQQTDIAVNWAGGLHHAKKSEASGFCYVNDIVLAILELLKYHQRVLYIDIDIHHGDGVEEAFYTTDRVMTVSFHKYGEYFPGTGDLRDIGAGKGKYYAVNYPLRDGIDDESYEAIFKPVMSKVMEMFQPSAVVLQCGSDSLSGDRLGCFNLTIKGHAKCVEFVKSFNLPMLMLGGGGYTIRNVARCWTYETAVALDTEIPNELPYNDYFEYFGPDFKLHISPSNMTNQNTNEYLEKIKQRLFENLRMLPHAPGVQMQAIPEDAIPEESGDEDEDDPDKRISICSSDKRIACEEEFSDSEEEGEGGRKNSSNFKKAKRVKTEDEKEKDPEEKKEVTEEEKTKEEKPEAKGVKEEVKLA
Sequence of Histone deacetylase 8 (Q9BY41 whole entry): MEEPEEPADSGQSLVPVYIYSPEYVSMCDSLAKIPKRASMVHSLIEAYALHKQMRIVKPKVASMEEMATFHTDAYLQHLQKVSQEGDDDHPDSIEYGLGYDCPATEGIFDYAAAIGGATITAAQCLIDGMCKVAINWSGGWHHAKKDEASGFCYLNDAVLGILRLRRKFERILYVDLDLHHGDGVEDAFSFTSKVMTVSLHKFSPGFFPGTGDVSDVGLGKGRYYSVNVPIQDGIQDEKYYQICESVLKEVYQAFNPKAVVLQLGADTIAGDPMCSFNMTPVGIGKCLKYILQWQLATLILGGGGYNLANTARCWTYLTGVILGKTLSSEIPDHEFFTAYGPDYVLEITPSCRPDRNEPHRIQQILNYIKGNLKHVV
Sequence of Histone deacetylase 4 (P56524 whole entry): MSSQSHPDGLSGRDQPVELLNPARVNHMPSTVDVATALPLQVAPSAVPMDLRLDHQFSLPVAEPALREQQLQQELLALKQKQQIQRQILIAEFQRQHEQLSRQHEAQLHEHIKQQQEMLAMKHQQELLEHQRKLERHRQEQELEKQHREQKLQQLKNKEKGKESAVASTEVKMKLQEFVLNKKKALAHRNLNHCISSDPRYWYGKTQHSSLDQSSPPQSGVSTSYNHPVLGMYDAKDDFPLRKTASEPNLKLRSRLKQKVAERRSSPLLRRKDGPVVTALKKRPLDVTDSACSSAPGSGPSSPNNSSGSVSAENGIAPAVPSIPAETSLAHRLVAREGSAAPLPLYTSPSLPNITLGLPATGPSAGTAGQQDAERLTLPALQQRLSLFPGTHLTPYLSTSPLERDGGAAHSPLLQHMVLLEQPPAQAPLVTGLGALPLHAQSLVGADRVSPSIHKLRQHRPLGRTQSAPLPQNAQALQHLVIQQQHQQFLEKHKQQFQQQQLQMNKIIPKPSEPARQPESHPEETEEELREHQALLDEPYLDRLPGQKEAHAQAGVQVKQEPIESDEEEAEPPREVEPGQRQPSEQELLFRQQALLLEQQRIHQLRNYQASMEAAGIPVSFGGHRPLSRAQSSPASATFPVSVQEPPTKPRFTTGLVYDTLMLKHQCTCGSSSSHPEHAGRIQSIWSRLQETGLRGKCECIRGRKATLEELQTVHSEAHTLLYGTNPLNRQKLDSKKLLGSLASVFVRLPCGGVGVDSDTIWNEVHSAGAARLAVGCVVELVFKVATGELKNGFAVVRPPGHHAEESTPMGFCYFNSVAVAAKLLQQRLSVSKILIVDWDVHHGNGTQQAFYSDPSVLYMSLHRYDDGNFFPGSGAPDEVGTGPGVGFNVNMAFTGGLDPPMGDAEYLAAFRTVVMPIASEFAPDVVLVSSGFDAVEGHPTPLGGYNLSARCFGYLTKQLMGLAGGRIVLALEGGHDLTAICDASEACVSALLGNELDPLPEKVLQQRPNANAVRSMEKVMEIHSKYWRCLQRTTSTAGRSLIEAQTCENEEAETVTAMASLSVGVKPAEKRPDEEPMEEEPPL

C[C@@H]1CN(C(=O)Nc2ccc(-c3nc(N4CCOCC4)c4cnn(CCCCCCC(=O)NO)c4n3)cc2)CCO1
Activity (MV4-11 [1]): 38.4%
IC50 (Histone deacetylase 1): 0.19 nM
IC50 (Histone deacetylase 8): 1.28 nM
IC50 (Histone deacetylase 4): > 1000 nM
Activity (MV4-11 [2]): 46.85%
Activity (MV4-11 [3]): 48.03%
Activity (MM1.S [4]): 22.05%
Activity (MM1.S [5]): 25.8%
Activity (MM1.S [6]): 24.4%
Activity (MM1.S [7]): 17.65%
Activity (MM1.S [8]): 66.96%
Activity (MV4-11 [9]): 9.91%
Activity (MV4-11 [10]): 0.14%
Activity (MV4-11 [11]): 38.2%
Activity (MV4-11 [12]): 37.4%
Activity (MV4-11 [13]): 2.05%
Activity (MV4-11 [14]): 56.5%
viability at 0.32 µM (MV4-11 [15]): 2.57%
Activity (MM1.S [16]): 1.49%
Activity (MM1.S [17]): 1.61%
Activity (MM1.S [18]): 7.95%
Activity (MM1.S [19]): 63.3%
Activity (MM1.S [20]): 2.2%
inhibition [21]: Active
inhibition in vivo at 20 mg/kg (MM1.S [22]): 72.5%
Activity [23]: Non-Toxic
